{
  "source": "paper PMC11522000",
  "about": "(Nature Microbiology, 2024)",
  "key": {"TK6 cells": {"test_system": "TK6 cells", "experiment": "In vitro micronucleus test in TK6 cells", "type": "cell-based"}, "Plasma protein binding": {"experiment": "Plasma protein binding", "type": "in vitro ADME", "details": "rat"}, "[1]": {"experiment": "In vivo pharmacokinetic analysis", "details": "male, Beagle, dog, plasma", "method_in_brief": "(§1)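 Animals were male C57BL/6 mice (8–10 weeks), Wistar rats (8–10 weeks) and beagle dogs (12–14 weeks). Each received oral and i.v. doses, with plasma sampling for PK parameters.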"}, "[2]": {"experiment": "Stability in intestinal S9 fraction", "type": "in vitro ADME", "details": "dog", "method_in_brief": "(§2)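 Test compound added to intestinal S9 fraction of each species to start the reaction. Incubated in a shaking water bath at 37 °C, with samples taken at sequential timepoints. Samples quenched with ice-cold acetonitrile and analysed by LC-MS/MS. Half-life calculated from the rate of parent compound depletion.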"}, "[3]": {"experiment": "Stability in intestinal S9 fraction", "type": "in vitro ADME, calf", "details": "bovine", "method_in_brief": "as §2"}, "Lipophilicity": {"experiment": "Lipophilicity", "type": "physicochemical"}, "[4]": {"experiment": "Stability in intestinal S9 fraction", "type": "in vitro ADME", "details": "rat", "method_in_brief": "as §2"}, "C. parvum [5]": {"test_system": "C. parvum", "experiment": "Time-kill assay, nanoluciferase-expressing C. parvum", "type": "cell-based, Cryptosporidium parvum"}, "C. parvum [6]": {"test_system": "C. parvum", "experiment": "Live imaging of C. parvum in HCT-8 cells", "type": "cell-based, Cryptosporidium parvum", "details": "compound at 3 h post infection"}, "[7]": {"experiment": "In vivo pharmacokinetics, all tested preclinical species", "details": "male, mouse, rat, dog, plasma, po", "method_in_brief": "as §1"}, "Plasma stability": {"experiment": "Plasma stability", "type": "in vitro ADME", "details": "dog", "method_in_brief": "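Test compound was added to plasma and incubated at 37 °C in a shaking water bath, with samples taken at sequential timepoints. Samples were quenched with ice-cold acetonitrile and analysed by LC-MS/MS, and half-life was calculated from the depletion rate.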"}, "human PXR": {"test_system": "human PXR", "experiment": "PXR reporter gene assay", "type": "in vitro ADME", "method_in_brief": "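CYP3A4 transactivation was measured in the human hepatoma line DPX-2, which overexpresses human PXR and carries a CYP3A4 promoter-luciferase reporter.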"}, "[8]": {"test_system": "MDR-transfected MDCK cells", "experiment": "MDCK MDR1 permeability and efflux", "type": "in vitro ADME", "details": "MDCK MDR1, basolateral to apical"}, "[9]": {"experiment": "Stability in intestinal S9 fraction", "type": "in vitro ADME", "details": "human", "method_in_brief": "as §2"}, "hCav1.2": {"target": "hCav1.2 (Homo sapiens, UniProt Q13936)", "experiment": "Patch clamp Cav1.2 Quattro", "type": "cell-based", "method_in_brief": "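Each channel was stably expressed in HEK293 cells and tested by patch clamp with a 7-point concentration-response.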"}, "[10]": {"experiment": "2 weeks GLP rat toxicology study with toxicokinetics", "type": "in vivo", "details": "both, Wistar; for AUC(0-t): AUC0-8, rat", "method_in_brief": "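Male and female Wistar rats were about 7–8 weeks old at receipt and 9–10 weeks old at the start of dosing. They were dosed for 2 weeks at 50, 250 and 1000 mg/kg/day, with toxicokinetic plasma sampling.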"}, "Cytotoxicity assay": {"experiment": "Cytotoxicity assay", "type": "cell-based, human", "details": "human, HepG2 cells (ATCC CRL-10741), HepG2 CC50, 96 h"}, "[11]": {"experiment": "In vivo pharmacokinetic analysis", "parameters": "species or system rat", "details": "portal vein cannulated rats, oral"}, "ATM": {"target": "ATM (Homo sapiens, UniProt Q13315)", "sequence (Q13315 whole entry)": "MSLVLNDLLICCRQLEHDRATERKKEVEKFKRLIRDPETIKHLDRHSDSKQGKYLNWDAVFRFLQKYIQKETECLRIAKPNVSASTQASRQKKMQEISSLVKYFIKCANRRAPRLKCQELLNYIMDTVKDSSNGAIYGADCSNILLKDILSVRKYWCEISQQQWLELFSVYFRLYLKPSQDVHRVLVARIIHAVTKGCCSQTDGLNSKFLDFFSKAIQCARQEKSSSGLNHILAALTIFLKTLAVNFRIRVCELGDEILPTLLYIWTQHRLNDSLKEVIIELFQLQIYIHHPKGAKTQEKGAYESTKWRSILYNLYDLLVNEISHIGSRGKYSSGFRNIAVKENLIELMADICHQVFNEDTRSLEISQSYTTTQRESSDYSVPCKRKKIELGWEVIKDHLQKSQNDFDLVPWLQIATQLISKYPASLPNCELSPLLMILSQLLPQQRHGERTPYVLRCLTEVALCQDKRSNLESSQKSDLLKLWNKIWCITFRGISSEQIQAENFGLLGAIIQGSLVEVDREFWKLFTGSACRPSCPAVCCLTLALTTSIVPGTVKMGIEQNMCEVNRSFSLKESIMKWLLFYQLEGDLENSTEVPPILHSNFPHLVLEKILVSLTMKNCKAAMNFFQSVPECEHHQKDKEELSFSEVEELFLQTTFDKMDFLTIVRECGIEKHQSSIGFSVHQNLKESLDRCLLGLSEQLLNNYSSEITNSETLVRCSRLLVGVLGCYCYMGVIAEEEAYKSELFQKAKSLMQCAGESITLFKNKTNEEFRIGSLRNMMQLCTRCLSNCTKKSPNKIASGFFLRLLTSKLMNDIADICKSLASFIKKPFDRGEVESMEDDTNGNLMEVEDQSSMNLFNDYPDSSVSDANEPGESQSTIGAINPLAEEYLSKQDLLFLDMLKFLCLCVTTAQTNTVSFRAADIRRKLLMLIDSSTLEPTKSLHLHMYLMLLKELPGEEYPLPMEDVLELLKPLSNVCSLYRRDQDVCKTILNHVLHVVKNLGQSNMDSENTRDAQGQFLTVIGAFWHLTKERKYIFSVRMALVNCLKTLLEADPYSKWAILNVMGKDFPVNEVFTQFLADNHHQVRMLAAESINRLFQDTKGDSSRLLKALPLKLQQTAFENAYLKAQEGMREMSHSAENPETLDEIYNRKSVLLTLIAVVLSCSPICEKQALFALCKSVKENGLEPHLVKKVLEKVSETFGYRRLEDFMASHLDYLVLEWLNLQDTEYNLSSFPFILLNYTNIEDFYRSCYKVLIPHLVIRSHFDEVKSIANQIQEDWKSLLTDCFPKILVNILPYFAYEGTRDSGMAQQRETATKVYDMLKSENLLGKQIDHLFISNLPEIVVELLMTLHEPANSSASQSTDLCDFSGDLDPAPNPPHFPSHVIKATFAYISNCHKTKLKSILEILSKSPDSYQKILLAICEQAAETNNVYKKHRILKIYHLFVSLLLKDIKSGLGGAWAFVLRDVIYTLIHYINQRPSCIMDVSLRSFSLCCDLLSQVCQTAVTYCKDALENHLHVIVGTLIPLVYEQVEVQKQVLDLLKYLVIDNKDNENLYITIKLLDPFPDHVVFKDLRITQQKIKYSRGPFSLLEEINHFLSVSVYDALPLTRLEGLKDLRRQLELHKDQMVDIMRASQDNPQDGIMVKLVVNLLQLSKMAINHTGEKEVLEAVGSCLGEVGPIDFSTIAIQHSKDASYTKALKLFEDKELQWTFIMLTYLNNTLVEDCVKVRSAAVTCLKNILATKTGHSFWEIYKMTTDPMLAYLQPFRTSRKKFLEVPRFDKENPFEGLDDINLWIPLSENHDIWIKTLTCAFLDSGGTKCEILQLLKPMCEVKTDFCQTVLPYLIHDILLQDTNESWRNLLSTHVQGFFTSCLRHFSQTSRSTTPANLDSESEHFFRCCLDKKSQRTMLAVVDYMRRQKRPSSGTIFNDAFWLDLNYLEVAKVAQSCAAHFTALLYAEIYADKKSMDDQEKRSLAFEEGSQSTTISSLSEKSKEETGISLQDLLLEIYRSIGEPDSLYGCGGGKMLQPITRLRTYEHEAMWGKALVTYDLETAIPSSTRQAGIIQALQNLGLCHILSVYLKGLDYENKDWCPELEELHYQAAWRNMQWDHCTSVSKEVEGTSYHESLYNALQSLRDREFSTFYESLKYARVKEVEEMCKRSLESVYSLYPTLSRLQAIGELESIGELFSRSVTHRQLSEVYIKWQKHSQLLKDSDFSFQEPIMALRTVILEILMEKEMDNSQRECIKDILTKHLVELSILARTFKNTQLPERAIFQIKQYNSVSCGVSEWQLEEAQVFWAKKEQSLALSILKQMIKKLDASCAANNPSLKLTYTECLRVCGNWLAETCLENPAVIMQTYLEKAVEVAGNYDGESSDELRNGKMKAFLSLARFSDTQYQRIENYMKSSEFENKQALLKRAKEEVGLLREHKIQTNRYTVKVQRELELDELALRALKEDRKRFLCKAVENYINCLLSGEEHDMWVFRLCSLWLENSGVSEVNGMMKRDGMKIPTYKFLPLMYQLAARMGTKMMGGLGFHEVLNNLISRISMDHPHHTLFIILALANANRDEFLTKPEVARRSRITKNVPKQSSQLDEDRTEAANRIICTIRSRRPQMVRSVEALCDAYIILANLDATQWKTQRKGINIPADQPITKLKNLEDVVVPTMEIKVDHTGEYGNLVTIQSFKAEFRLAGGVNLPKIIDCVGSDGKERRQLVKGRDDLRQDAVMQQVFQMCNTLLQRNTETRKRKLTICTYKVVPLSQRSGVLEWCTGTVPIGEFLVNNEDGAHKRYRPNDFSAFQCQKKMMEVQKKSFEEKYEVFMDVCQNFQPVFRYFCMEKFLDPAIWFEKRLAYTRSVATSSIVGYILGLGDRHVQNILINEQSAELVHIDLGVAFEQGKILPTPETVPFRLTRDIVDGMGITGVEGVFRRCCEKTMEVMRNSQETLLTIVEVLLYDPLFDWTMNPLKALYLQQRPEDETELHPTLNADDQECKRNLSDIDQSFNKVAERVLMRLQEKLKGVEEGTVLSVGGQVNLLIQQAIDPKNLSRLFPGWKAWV", "experiment": "Kinase assay panel", "type": "biochemical"}, "C. parvum [12]": {"test_system": "C. parvum", "experiment": "DNA synthesis", "type": "cell-based, Cryptosporidium parvum", "details": "compound at 3 h post infection, EdU at 9 h", "method_in_brief": "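HCT-8 cells were seeded at 5,000–25,000 per well on fibronectin-coated glass-bottom plates to reach 90–100% confluence, then infected with triggered oocysts. After 3 h at 37 °C, test compound or controls were added (DMSO neutral, cladosporin active) and incubation continued to about 9 h post infection. EdU was detected, vacuoles stained with VVL and nuclei with Hoechst, and wells imaged with a 40x objective.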"}, "C. parvum [13]": {"test_system": "C. parvum", "experiment": "Washout assay, nanoluciferase-expressing C. parvum", "type": "cell-based, Cryptosporidium parvum", "details": "exposure 2–6 h post infection", "method_in_brief": "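HCT-8 cells were grown to ~90% confluence, then infected with 400 nanoluciferase-expressing oocysts per well. Before infection, oocysts were primed for excystation with 10 mM HCl in water (10 min, 37 °C), then 2 mM sodium taurocholate in DPBS with Ca/Mg (10 min, 16 °C). Luminescence was read over time. RLU taken soon after infection served as day 0 and was used to normalize each timepoint.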"}, "liver and duodenum": {"test_system": "liver and duodenum", "experiment": "In vivo rat Comet assay", "details": "up to 2000 mg/kg/day", "method_in_brief": "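Liver and duodenum were sampled near Tmax after the second dose for the Comet assay.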"}, "C. parvum [14]": {"test_system": "C. parvum", "experiment": "Neonatal calf efficacy study", "type": "in vivo, neonatal calves", "method_in_brief": "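Infected neonatal calves received test compound orally by dosing syringe every 12 h for 7 days at 10 mg/kg birth weight, at least 2 h after feeding. Controls were vehicle-treated calves. The negative-control calf was sham-challenged so staff stayed blinded during dosing, clinical scoring of faecal consistency and faecal qPCR for oocysts.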"}, "[15]": {"details": "plasma, po, 1000 mg/kg/day, EDI048 1000 mg/kg/day, day 1"}, "[16]": {"details": "plasma, po, 1000 mg/kg/day, EDI048 1000 mg/kg/day, day 14"}},
  "data": [
    {"compound": "CN(C(=O)c1ccn2ncc(-c3ccc(C(N)=O)cc3)c2c1)c1ccc(C#N)cn1", "note": "[KDU731, 3–(4-carbamoylphenyl)-N-(5-cyanopyridin-2-yl)-N-methylpyrazolo [1,5-a]pyridine-5-carboxamide, reference compound]", "values": [
      {"measurement": "In vitro TK6 Micronucleus (MN) test", "setting": "TK6 cells", "value": "Negative"},
      {"measurement": "% Plasma protein binding", "setting": "Plasma protein binding", "value": 87.7, "unit": "%"}
    ]},
    {"compound": "CNC(=O)c1ccc(-c2cnn3ccc(C(=O)N(C)c4ccc(Cl)c(C(=O)OC)c4)cc23)cc1", "note": "[EDI048, methyl 2-chloro-5-(N-methyl-3-(4-(methylcarbamoyl)phenyl)pyrazolo[1,5-a]pyridine-5-carboxamido)benzoate]", "values": [
      {"measurement": "AUC", "setting": "[1]; iv, 0.1 mg/kg", "value": 0.0779, "unit": "µM·h"},
      {"measurement": "Vd", "setting": "[1]; iv, 0.1 mg/kg", "value": 1.54, "unit": "L/kg"},
      {"measurement": "clearance", "setting": "[1]; iv, 0.1 mg/kg", "value": 45.7, "unit": "mL/min/kg"},
      {"measurement": "half-life", "setting": "[1]; iv, 0.1 mg/kg", "value": 33.6, "unit": "min"},
      {"measurement": "AUC", "setting": "[1]; po, 0.3 mg/kg", "value": 0.0118, "unit": "µM·h"},
      {"measurement": "Cmax", "setting": "[1]; po, 0.3 mg/kg", "value": 5.2, "unit": "nM"},
      {"measurement": "Tmax", "setting": "[1]; po, 0.3 mg/kg", "value": 45, "unit": "min"},
      {"measurement": "bioavailability", "setting": "[1]; po, 0.3 mg/kg", "value": 5.6, "unit": "%"},
      {"measurement": "half-life", "setting": "[2]", "value": "> 240", "unit": "min"},
      {"measurement": "half-life", "setting": "[3]", "value": 175, "unit": "min"},
      {"measurement": "logD", "setting": "Lipophilicity", "value": 2.7},
      {"measurement": "logP", "setting": "Lipophilicity", "value": 3.65},
      {"measurement": "half-life", "setting": "[4]", "value": "> 240", "unit": "min"},
      {"measurement": "concentration achieving maximum rate of parasite elimination", "setting": "C. parvum [5]", "value": "≥ 27", "unit": "nM"},
      {"measurement": "live imaging of infected HCT-8 cells", "setting": "C. parvum [6]", "value": "parasites were arrested at the meront stage, preventing egress"},
      {"measurement": "bioavailability", "setting": "[7]", "value": "0.4 to 5.6", "unit": "%"},
      {"measurement": "Plasma T1/2", "setting": "Plasma stability", "value": "> 120", "unit": "min"},
      {"measurement": "half-life", "setting": "Plasma stability; Plasma T1/2, dog plasma", "value": "> 240", "unit": "min"},
      {"measurement": "induction of human pregnane X receptor", "setting": "human PXR", "value": "did not induce human pregnane X receptor"},
      {"measurement": "Permeability B–A", "setting": "[8]", "value": "7.92 / 12.9 / 1.62 ×10^−6 cm s^−1"},
      {"measurement": "half-life", "setting": "[9]", "value": 235, "unit": "min"},
      {"measurement": "IC50", "setting": "hCav1.2", "value": "> 50", "unit": "µM"},
      {"measurement": "NOAEL at 14 days", "setting": "[10]; in vivo, po", "value": 1000, "unit": "mg/kg/day"},
      {"measurement": "Tmax", "setting": "[10]; plasma, oral, rat toxicity study", "value": 30, "unit": "min"},
      {"measurement": "AUC(0-t)", "setting": "[10]; [15]", "value": 11.1, "unit": "ng·h/mL"},
      {"measurement": "AUC(0-t)", "setting": "[10]; [16]", "value": 18.6, "unit": "ng·h/mL"},
      {"measurement": "Cmax", "setting": "[10]; plasma, po, 1000 mg/kg/day, Cmax, EDI048 1000 mg/kg/day, day 14", "value": 4.13, "unit": "ng/mL"},
      {"measurement": "Tmax", "setting": "[10]; [15]", "value": 30, "unit": "min"},
      {"measurement": "Tmax", "setting": "[10]; [16]", "value": 30, "unit": "min"},
      {"measurement": "CC50 at 96 h", "setting": "Cytotoxicity assay", "value": 28.1, "unit": "µM"},
      {"measurement": "portal vein concentration relative to systemic levels", "setting": "[11]", "value": "~ 40 fold"},
      {"measurement": "IC50", "setting": "ATM", "value": 0.445, "unit": "µM"},
      {"measurement": "selectivity ATM over CpPI(4)K inhibition", "setting": "ATM", "value": "> 100", "unit": "fold"},
      {"measurement": "DNA synthesis (EdU incorporation)", "setting": "C. parvum [12]", "value": "does not affect DNA synthesis"},
      {"measurement": "washout: effect of 4 h exposure on parasite growth", "setting": "C. parvum [13]", "value": "does not affect parasite growth"},
      {"measurement": "In vivo rat Comet assay", "setting": "liver and duodenum", "value": "Negative^e"},
      {"measurement": "tolerability in calves", "setting": "C. parvum [14]; 10 mg kg^−1 every 12 h, 7 days", "value": "tolerated the full 7 day course of EDI048 treatment without compound-related abnormalities"},
      {"measurement": "faecal consistency vs vehicle-treated calves", "setting": "C. parvum [14]; P < 0.0001", "value": "improved faecal consistency"},
      {"measurement": "faecal oocyst shedding vs vehicle-treated calves", "setting": "C. parvum [14]; P = 0.0062", "value": "shed significantly fewer oocysts"},
      {"measurement": "emergence of resistance during treatment", "setting": "C. parvum [14]; calf model", "value": "resistance did not emerge"},
      {"measurement": "time to signs of resolution of diarrhea", "setting": "C. parvum [14]; post treatment", "value": "≤ 48", "unit": "h"},
      {"measurement": "recrudescence after cessation of treatment", "setting": "C. parvum [14]; up to 7 days", "value": "No recrudescence of infection"}
    ]}
  ]
}
